# Results from different studies.
# Each line is one published result; the experiments were not run side by side.
# Target: Dual specificity mitogen-activated protein kinase kinase 1 (MAP2K1, Homo sapiens, UniProt Q02750)
SMILES,test,conditions,measurement,value
O=C1NC(=O)c2cc(Nc3ccc(F)cc3)c(Nc3ccc(F)cc3)cc21,cell-free assay,0.5 µM,remaining signal,103%
Cc1sc(C(=O)NC2COC2)cc1-n1cc(NC(=O)Nc2c(F)cccc2Cl)cn1,"enzyme activity, inhibitor",10 µM,remaining activity,95.5%
Cc1cc(NC(=O)c2cccc3cc(-c4cccc5[nH]nc(N)c45)ccc23)ccc1F,"enzyme activity, inhibitor",0.1 µM,activity vs control,102%
CNCc1ccccc1-c1csc([C@H](C)Nc2nc(C)nc3cc(OC)c(OC)cc23)c1,"cell-free assay, competition with immobilised ligand",1 µM,remaining binding,100%
CCOc1cc(-c2nncn2C)ccc1Nc1ncc2cc(C)nc(NCC(C)(C)C)c2n1,"enzyme activity, inhibitor, FRET",1 µM,inhibition,16%
C[C@@H]1CN(c2cc(-c3nn(C)c4ccc(OC5(C)CC5)cc34)ncn2)C[C@H](C)O1,"cell-free assay, competition with immobilised ligand",1 µM,remaining binding,74%
Nc1nc(Nc2ccc(S(N)(=O)=O)cc2)nn1C(=O)c1c(F)cccc1F,cell-free assay,0.5 µM,remaining signal,93.9%
CNC(=O)c1cc(Oc2ccc(NC(=O)Nc3ccc(Cl)c(C(F)(F)F)c3)cc2)ccn1,"enzyme activity, inhibitor",10 µM,inhibition,2%
CSc1cccnc1N1CCN(Cc2nc3ccccc3[nH]2)CC1,"cell-free assay, competition with immobilised ligand",1 µM,remaining binding,79%
FC(F)(F)Oc1cccc(-c2cnc3ccc(-c4ccncc4)nn23)c1,"enzyme activity, inhibitor, radiometric",1 µM,activity vs control,79%
C=CC(=O)Nc1cc(Nc2nccc(Nc3cc(Cl)c(F)cc3C(C)(C)O)n2)c(OC)cc1N1CC[C@@H](N(C)C)C1,"enzyme activity, inhibitor",1 µM,inhibition,21%
Cn1c(=O)n(-c2ccc(C(C)(C)C#N)cc2)c2c3cc(-c4cnc5ccccc5c4)ccc3ncc21,"enzyme activity, inhibitor",10 µM,remaining activity,116%
Cc1ccc(Nc2nccc(N(C)c3ccc4c(C)n(C)nc4c3)n2)cc1S(N)(=O)=O,"enzyme activity, inhibitor",0.3 µM,inhibition,-5%
CNCc1ccc(-c2cc(-c3nc(-c4ccc(S(=O)(=O)C(C)C)cc4)cnc3N)on2)cc1,"enzyme activity, inhibitor",0.4 µM,inhibition,12%
CC(C)c1ccc(NC(=O)c2cccs2)c(-c2nc3ccccc3[nH]c2=O)c1,"enzyme activity, inhibitor",1 µM,activity vs control,112%
Cc1ccc(NC(=O)c2ccc(CN3CCN(C)CC3)cc2)cc1Nc1nc(-c2cccnc2)cs1,cell-free assay,0.5 µM,remaining signal,111%
Cc1[nH]c(/C=C2\C(=O)Nc3ccc(F)cc32)c(C)c1C(=O)N[C@H]1CCN(C(=O)N(C)C)C1,"enzyme activity, inhibitor",1 µM,remaining activity,59%
CCCS(=O)(=O)Nc1ccc(F)c(C(=O)c2c[nH]c3ncc(-c4ccc(Cl)cc4)cc23)c1F,"enzyme activity, inhibitor",1 µM,inhibition,< 10%
CNC(=O)Nc1ccc2c(c1)CC[C@@]21OC(=O)N(CC(=O)N(Cc2ccc(F)cc2)[C@@H](C)C(F)(F)F)C1=O,"cell-free assay, competition with immobilised ligand",1 µM,remaining binding,85%
COc1cc(Cl)c(C(=O)N[C@@H](CN[C@H]2CC[C@@H](N)CC2)Cc2ccc(C#N)cc2)cc1-c1ccc(CN[C@H](C)c2ccc(C)cc2)o1,"enzyme activity, inhibitor",1 µM,remaining activity,98%
CCN(CC)CCNC(=O)c1c(C)[nH]c(/C=C2\C(=O)Nc3ccc(F)cc32)c1C,"enzyme activity, inhibitor",10 µM,inhibition,76%
Cc1ccc(C(=O)Nc2ccc(CN3CCN(C)CC3)c(C(F)(F)F)c2)cc1C#Cc1cnc2cccnn12,"enzyme activity, inhibitor",23.5 nM,remaining activity,100%
Oc1cccc(-c2nc(N3CCOCC3)c3oc4ncccc4c3n2)c1,"enzyme activity, inhibitor",10 µM,remaining activity,105%
CS(=O)(=O)N1CCCC(NC(=O)[C@H](CCC2CCCCC2)NC(=O)c2ccc(CNC(=O)c3cnc4ccccn34)cc2)C1 (stereo partly shown),"cell-free assay, competition with immobilised ligand",0.1 µM,remaining binding,100%
COc1cc(/C=C/C(=O)CC(=O)/C=C/c2ccc(O)c(OC)c2)ccc1O,"enzyme activity, inhibitor",1 µM,activity vs control,93%
Nc1cnc(N2CCc3cc(S(=O)(=O)Nc4c(F)cc(Cl)cc4F)cc(N4CCCC4=O)c32)nc1,"cell-free assay, competition with immobilised ligand",1 µM,remaining binding,100%
Cn1cnc(Br)c1C1=CN(c2ncnc3[nH]cnc23)CCS1,"enzyme activity, inhibitor, radiometric",2 µM,inhibition,16.9%
CCN(CC)CCNC(=O)c1c(C)[nH]c(/C=C2\C(=O)Nc3ccc(F)cc32)c1C,"enzyme activity, inhibitor",1 µM,remaining activity,44%
Nc1ncnc2occ(-c3ccc(NC(=O)Nc4cc(C(F)(F)F)ccc4F)cc3)c12,"cell-free assay, inhibitor",20 µM,remaining signal,9.3%
Nc1nc(Nc2ccccc2)sc1C(=O)c1c(F)cccc1F,"enzyme activity, inhibitor",10 µM,remaining activity,96%
CN(c1ncccc1CNc1nc(Nc2ccc3c(c2)CC(=O)N3)ncc1C(F)(F)F)S(C)(=O)=O,"enzyme activity, inhibitor",1 µM,inhibition,77.1%
CC(C)(C)c1nc2c(s1)c1nc(N)ncc1c1ccc(NS(=O)(=O)c3c(F)cccc3F)c(F)c12,"enzyme activity, inhibitor, radiometric",1 µM,remaining activity,79%
CC(C)(O)c1cncc(-c2nc3ccc(F)cc3n2C2CC2)c1,"cell-free assay, competition with immobilised ligand",1 µM,remaining binding,100%
Cc1ccc(NC(=O)c2ccc(C)c(C(F)(F)F)c2)cc1C#Cc1nn(C2CCC(O)CC2)c2ncnc(N)c12 (stereo not shown),cell-free assay,10 µM,remaining signal,34%
CN(C)C1CCN(CC#Cc2nn(C3CCCC3)c3nc(NCc4ccccc4)ncc23)C1 (stereo not shown),"enzyme activity, inhibitor, FRET",0.1 µM,inhibition,9%
CN([C@@H]1CCc2c(CC(=O)O)c3cc(S(C)(=O)=O)ccc3n2C1)S(=O)(=O)c1ccc(F)cc1,"cell-free assay, competition with immobilised ligand",1 µM,remaining binding,98%
COc1cc2ncnc(Nc3ccc(Oc4ccccc4)c(C)c3C)c2cc1OC,"enzyme activity, inhibitor",1 µM,inhibition,1%
